The text below walks through data of ChEMBL document CHEMBL2375257, “Synthesis of C- and O-prenylated tetrahydroxystilbenes and O-prenylated cinnamates and their action towards cancer cells” (Eur J Med Chem, 2013).

This test has as its system K562. The test can be described thus: Cytotoxicity against human K562 cells assessed as growth inhibition after 72 hrs by MTT assay. The format is functional, cell-based. Conditions: for pIC50: K562, 72 h. The essentials: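 K562 leukaemia cells exposed to compounds for 72 h at 37 °C in a humidified 5% CO2 incubator, with MTT read-out. IC50 is the concentration inhibiting cell growth by 50%, estimated from two concentrations per compound. Values are the mean of two independent assays, each run in duplicate; coefficients of variation <10%.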
(Tetrazolium assays rely on reduction of a dye to a coloured formazan, in cell work by metabolically active cells.)

pIC50: −log10 of the molar value.

As usually defined, the pIC50 is the IC50 on a negative log10 scale, so that one unit is a factor of ten.

As for `COc1cc(CCc2cc(O)cc(OCC=C(C)C)c2)ccc1O`, the “growth inhibition (GI)” value was “Dose-dependent effect” and the negative-log IC50 (pIC50) is 4.20.

With `COC(=O)/C=C/c1ccc(OC/C=C(\C)CO)cc1`, the “growth inhibition (GI)” value is “Dose-dependent effect” and the negative logarithm of the IC50 (pIC50) is 4.15.

Take `COc1ccc(CCc2cc(O)cc(OCC=C(C)C)c2)cc1O`: the “growth inhibition (GI)” value is “Dose-dependent effect” and the pIC50 was 4.50.

Turning to `COC(=O)/C=C/c1ccc(OCC=C(C)C)cc1`, the “growth inhibition (GI)” value is “Dose-dependent effect” and the pIC50 was 4.01.

`COc1cc(/C=C/c2cc(O)cc(OCC=C(C)C)c2)ccc1O`: the “growth inhibition (GI)” value was “Dose-dependent effect” and the pIC50 was 4.68.

In the case of `COC(=O)/C=C/c1ccc(OC/C=C(\C)C=O)cc1`, the “growth inhibition (GI)” value is “Dose-dependent effect” and the pIC50 is 4.24.

On to `COc1cc(/C=C/c2cc(O)cc(OC)c2CC=C(C)C)ccc1O`, for which the “growth inhibition (GI)” value is “Dose-dependent effect” and the negative logarithm of the IC50 (pIC50) was 7.00.

In the case of `COc1cc(CCc2cc(O)cc(OC)c2CC=C(C)C)ccc1O`, the “growth inhibition (GI)” value was “Dose-dependent effect” and the pIC50 was 5.00.

In the case of `COc1ccc(/C=C/c2cc(O)cc(OCC=C(C)C)c2)cc1O`, the “growth inhibition (GI)” value was “Dose-dependent effect” and the negative logarithm of the IC50 (pIC50) is 4.33.
